In article PMC10651775 (Blood, 2022):
Structures can show the parent of a compound that is named as a salt. Where two headings read alike, the source gives them in different places.

How the values were obtained:
[1] = tested on: patients with R/R ATL; type: in vivo, human; conditions: for ORR by subtype / ORR / ORR by disease status: IEAC
Outline: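 Adults with R/R ATL (acute, lymphoma or unfavourable chronic type) took oral test compound (EZH1/EZH2 inhibitor) 200 mg once daily, fasting, in continuous 28-day cycles until progression or unacceptable toxicity; 50 mg if on strong CYP3A plus P-gp inhibitors. An independent committee assessed response at week 4, then every 8 weeks, then every 12 weeks after week 48, using modified ATL criteria without the ≥4-week persistence requirement.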

[2] = tested on: H3K27 trimethylation; conditions: compared with the EZH2-selective inhibitor tazemetostat; cited from earlier work
[3] = tested on: patients with R/R ATL; test: Phase 2 trial of valemetostat: safety; type: in vivo, human
Outline: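 Safety population: all patients receiving ≥1 dose of oral test compound, 200 mg once daily, fasting, in continuous 28-day cycles; dose was reduced to 50 mg with strong CYP3A plus P-gp inhibitors. Adverse events were coded with MedDRA version 23.1 and graded by CTCAE version 5.0.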

[4] = Plasma valemetostat pharmacokinetics, noncompartmental analysis; type: in vivo, human; conditions: Mean (SD); for AUC / Cmax: human, plasma, oral, 200 mg; for AUC: AUCtau, Cycle 1 day 15 (steady state)
Outline: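 Patients took oral test compound, 200 mg once daily, fasting. Serial and trough blood samples were taken for plasma drug levels. Total and unbound drug were measured at steady state on cycle 1 day 15. Accumulation ratio was derived from AUC over the dosing interval.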

[5] = tested on: ATL cell; conditions: compared with tazemetostat and GSK126; cited from earlier work
[6] = Grade ≥3 hematologic TEAE, % of patients
[7] = hematologic TEAE, all grades, % of patients

Cc1cc(C)c(CNC(=O)c2cc(Cl)c3c(c2C)O[C@@](C)([C@H]2CC[C@H](N(C)C)CC2)O3)c(=O)[nH]1 [valemetostat, Valemetostat tosylate]
ORR by subtype ([1]; lymphoma (1/6)): 16.7%
ORR ([1]; patients pretreated with mogamulizumab (11/24), 90% CI 28.2-64.2): 45.8%
ORR ([1]; patients refractory to mogamulizumab-containing therapies (3/6)): 50.0%
ORR ([1]; patients with prior lenalidomide treatment (4/8), 90% CI 15.7-84.3): 50%
ORR by disease status ([1]; recurrent (4/6)): 66.7%
ORR by disease status ([1]; refractory disease (5/11)): 45.5%
ORR by disease status ([1]; relapsed (3/8)): 37.5%
ORR by subtype ([1]; unfavorable chronic (1/3)): 33.3%
centrally reviewed IEAC-assessed ORR ([1]; all patients (12/25), 90% CI 30.5-65.9): 48.0%
responders with an ongoing response ([1]; at data cutoff (6/12)): 50%
patients who achieved SD able to receive valemetostat for ≥6 months ([1]; following treatment initiation): 4 of 10
median PFS ([1]; immature, 95% CI 3.0 months to not estimable): 7.4 months
median OS ([1]; immature, 95% CI 6.5-16.4 months): 16.4 months
responses converted from PR to CR ([1]; in vivo): 2 patients
H3K27 trimethylation [2]: strongly reduced H3K27 trimethylation
TEAEs leading to dose reduction ([3]; 2 patients): 8%
Serious TEAEs ([3]; 8 patients): 32%
Secondary malignancies, including hematologic malignancy or myelodysplastic syndrome ([3]; AE of special interest): not observed
TEAEs that required dose interruption ([3]; Five patients): 20%
anemia [3, 6]: 32%
leukopenia [3, 6]: 12%
lymphopenia [3, 6]: 16%
neutropenia [3, 6]: 12%
thrombocytopenia [3, 6]: 32%
Grade ≥3 TEAEs ([3]; N = 25): 15 (60.0) n (%)
Grade ≥3 TRAEs ([3]; N = 25): 14 (56.0) n (%)
Serious TEAE ([3]; N = 25): 8 (32.0) n (%)
Serious TRAEs ([3]; N = 25): 7 (28.0) n (%)
TEAEs leading to discontinuation ([3]; N = 25): 2 (8.0) n (%)
TEAEs leading to interruption ([3]; N = 25): 5 (20.0) n (%)
TEAEs leading to reduction ([3]; N = 25): 2 (8.0) n (%)
TRAEs ([3]; N = 25): 24 (96.0) n (%)
TRAEs leading to discontinuation ([3]; N = 25): 2 (8.0) n (%)
TRAEs leading to interruption ([3]; N = 25): 4 (16.0) n (%)
TRAEs leading to reduction ([3]; N = 25): 2 (8.0) n (%)
TEAEs ([3]; N = 25, All AEs): 25 (100.0) n (%)
Alopecia ([3]; TEAE, All grades, N = 25): 10 (40.0) n (%)
Decreased appetite ([3]; TEAE, All grades, N = 25): 5 (20.0) n (%)
Dysgeusia ([3]; TEAE, All grades, N = 25): 9 (36.0) n (%)
Pyrexia ([3]; TEAE, All grades, N = 25): 5 (20.0) n (%)
anemia ([3]; TEAE, All grades, N = 25): 13 (52.0) n (%)
leukopenia ([3]; TEAE, All grades, N = 25): 5 (20.0) n (%)
lymphopenia ([3]; TEAE, All grades, N = 25): 6 (24.0) n (%)
neutropenia ([3]; TEAE, All grades, N = 25): 7 (28.0) n (%)
thrombocytopenia ([3]; TEAE, All grades, N = 25): 20 (80.0) n (%)
Alopecia ([3]; TEAE, Grade ≥3, N = 25): 0 n (%)
Decreased appetite ([3]; TEAE, Grade ≥3, N = 25): 2 (8.0) n (%)
Dysgeusia ([3]; TEAE, Grade ≥3, N = 25): 0 n (%)
Pyrexia ([3]; TEAE, Grade ≥3, N = 25): 0 n (%)
anemia ([3]; TEAE, Grade ≥3, N = 25): 8 (32.0) n (%)
leukopenia ([3]; TEAE, Grade ≥3, N = 25): 3 (12.0) n (%)
lymphopenia ([3]; TEAE, Grade ≥3, N = 25): 4 (16.0) n (%)
neutropenia ([3]; TEAE, Grade ≥3, N = 25): 3 (12.0) n (%)
thrombocytopenia ([3]; TEAE, Grade ≥3, N = 25): 8 (32.0) n (%)
discontinued study treatment owing to AEs ([3]; Two patients (cardiac failure, thrombocytopenia)): 8%
patients with thrombocytopenia who required dose modification ([3]; discontinuation 1 patient, dose interruption 2 patients): Three of 20
median time to recovery ([3]; grade 4 thrombocytopenia, recovery to platelet count ≥25 × 10^9/L): 3 days
anemia [3, 7]: 52%
leukopenia [3, 7]: 20%
lymphopenia [3, 7]: 24%
neutropenia [3, 7]: 28%
thrombocytopenia [3, 7]: 80%
patients requiring a red blood cell transfusion for anemia ([3]; in vivo): 3 patients
patients requiring platelet transfusions for thrombocytopenia ([3]; in vivo): Five
treatment-related deaths ([3]; in vivo): No treatment-related deaths occurred
patients who experienced grade 4 thrombocytopenia ([3]; platelet count <25 × 10^9/L): 3 patients
Rac (accumulation ratio for AUCtau) ([4]; Total, Cycle 1 day 15): 1.19
Rac (accumulation ratio for AUCtau) ([4]; Unbound, Cycle 1 day 15): 1.27
AUC ([4]; Total): 20800 ng·h/mL
AUC ([4]; Unbound): 584 ng·h/mL
Cmax ([4]; Total valemetostat, Cycle 1 day 1, 200 mg once daily): 2230 ng/mL
Cmax ([4]; Total valemetostat, Cycle 1 day 15): 2300 ng/mL
Cmax ([4]; Unbound valemetostat, Cycle 1 day 1): 81.7 ng/mL
Cmax ([4]; Unbound valemetostat, Cycle 1 day 15): 84.9 ng/mL
attenuation of ATL cell growth in vitro [5]: greater attenuation of ATL cell growth in vitro at lower concentrations than tazemetostat and GSK126
